Assay results from PubChem BioAssay AID522 (The Scripps Research Institute Molecular Screening Center, 2006).
In all, about 65,000 compounds went through this assay and about 1,200 (1.8%) were called active. For the sample, actives were picked, then their nearest neighbours and some compounds at random. Unmarked numbers belong to inactive results.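 How the source made its calls: active means activation above the mean activation of all tested compounds plus 3 SD (cut at about 50% in these data); inactive means the rest.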

target: Steroidogenic factor 1 (Homo sapiens) (UniProt Q13285); test: SF-1 ligand-binding domain transactivation enhancers – cell-based, CHO-K1, Gal4-SF-1 LBD, luciferase luminescence, primary screen (AID 522); settings: CHO-K1 Gal4-SF-1 LBD luciferase reporter; at 10 µM; stronger effect = higher value; % increase over DMSO SF-1-specific signal
Sequence (Q13285 whole entry, looked up, the tested form may be a part): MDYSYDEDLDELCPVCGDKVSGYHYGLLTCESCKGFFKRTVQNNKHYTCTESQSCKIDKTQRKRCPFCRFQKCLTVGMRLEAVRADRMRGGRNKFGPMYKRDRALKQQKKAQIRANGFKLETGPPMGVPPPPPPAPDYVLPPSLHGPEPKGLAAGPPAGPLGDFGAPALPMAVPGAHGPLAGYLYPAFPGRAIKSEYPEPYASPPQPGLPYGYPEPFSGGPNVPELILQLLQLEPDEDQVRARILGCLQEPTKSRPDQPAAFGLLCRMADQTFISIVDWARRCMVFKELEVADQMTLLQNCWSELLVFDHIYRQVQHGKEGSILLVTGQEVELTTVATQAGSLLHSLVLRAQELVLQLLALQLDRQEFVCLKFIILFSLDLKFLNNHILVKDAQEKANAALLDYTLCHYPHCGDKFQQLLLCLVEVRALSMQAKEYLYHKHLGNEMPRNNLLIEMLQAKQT
How it was run: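 Material: CHO-K1 cells with Gal4–hSF-1 LBD chimera plus Gal4-driven luciferase / Input: 4,000 CHO-K1 cells per well / Incubation: compound exposure 20 h at 37 °C / Signal: luminescence read 15 min after SteadyLite luciferase reagent, after room-temperature equilibration / Read-out: percent activation versus DMSO / Benchmarks: DMSO negative control and −SF1 background wells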

SMILES | activation
Cc1cccc(-n2ncc3c(N4CCc5ccccc54)ncnc32)c1 | 33.4%
CS(=O)(=O)c1ccc2nc(NC(=O)CN3CCCCCC3)sc2c1 | -3.6%
CC(C)Cc1cc(C(=O)Nc2cc(Br)ccc2O)no1 | 11.7%
O=C(Nc1ccccc1C(F)(F)F)c1cc(-c2ccc(O)cc2)on1 | 64.4% (active)
COC(=O)c1sc(NC(=O)c2ccc(OC)cc2OC)nc1C | -57.8%
COc1ccc(OC)c(N=Cc2c(O)[nH]c3ccccc23)c1 | 0.1%
NC(=O)COc1ccc2c3c(c(=O)oc2c1)CCCCC3 | -7.8%
COc1ccc(S(=O)(=O)N2CCCC(C(=O)Nc3ccc(NC(=O)c4ccccn4)cc3)C2)cc1 (configuration not stated) | 63.3% (active)
CCc1ccc(N2CC(C(=O)NC3=NCCS3)CC2=O)cc1 (configuration not stated) | -7.9%
CCSc1nc(C)nc2c1oc1ccccc12 | -10.2%
Cc1ccccc1-c1nnn(CC(=O)c2ccc(S(=O)(=O)N3CCCC3)cc2)n1 | -10.4%
COc1ccc(CC(=O)Nc2ccc(-c3nnc(-c4ccccc4)o3)cc2)cc1 | -59.5%
COc1ccc(N2C(=O)c3cccc4cccc(c34)C2=O)nn1 | 0.5%
CCOc1cccc(C(=O)Nc2cccnc2)c1 | 6.8%
CCC(=O)Oc1cccc(C(=O)Nc2ccc(-c3nnc(-c4ccco4)o3)cc2)c1 | 79.8% (active)
COc1cccc(N2CCN(C3CC(=O)N(c4ccc(Cl)cc4)C3=O)CC2)c1 (configuration not stated) | -14.7%
Cc1cc(C)cc(N(CC(=O)NCC2CCCO2)S(=O)(=O)c2c(C)noc2C)c1 (configuration not stated) | -8.7%
CCCCOC(=O)c1ccc(N2C(=O)CC(N3CCN(C/C=C/c4ccccc4)CC3)C2=O)cc1 (configuration not stated) | -6.3%
COc1cc(C2C(C#N)=C(C)NC3=C2C(=O)CC(C)(C)C3)ccc1O (configuration not stated) | 1.5%
CC(=O)c1cc(C#N)c(SCC(=O)C(C)(C)C)nc1C | 57.1% (active)
CC(=O)c1ccc(NC(=O)N[C@@H](Cc2ccccc2)C(=O)O)cc1 | -21%
CCOC(=O)c1c(C)[nH]c(C(=O)COc2ccc3c(c2)OCO3)c1C | 28.5%
O=C(NCc1ccco1)c1nc(-c2ccccc2)n(-c2ccccc2)n1 | -4.9%
CCOC(=O)c1nc(-c2ccc3c(c2)OCO3)[nH]c1C | 46.3%
CCCCCCOC(=O)NCC(O)c1ccccc1 (configuration not stated) | 52.5% (active)
O=C(CSc1nnc(-c2ccc(NS(=O)(=O)c3ccccc3)cc2)o1)NCC1CCCO1 (configuration not stated) | -0.8%
Cn1nnc(NC(=O)CSc2ncn[nH]2)n1 | 4.4%
